Test results: ChEMBL document CHEMBL4613316, “Synthesis and Selective Functionalization of Thiadiazine 1,1-Dioxides with Efficacy in a Model of Huntington's Disease” (ACS Med Chem Lett, 2020)
Activity calls are given as the source filed them. No cut-off for these calls is given here.

How the values were obtained:
Homo sapiens = species: Homo sapiens; experiment: Agonist activity at HSP70 in human HEK293H cells transfected with HTT17Q assessed as reduction in HTT protein aggregation at 10 uM measured after 6 hrs by DAPI staining based confocal microscopy; assay type: cell-based
Summary of the method: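 HEK293H cells transfected with 4 μg HTT17Q-mCherry construct; 24 h post-transfection treated with 10 μM compound or DMSO vehicle control for 6 h. Cells stained with DAPI and imaged by confocal microscopy. Aggregates (puncta) counted per cell with a bright-spot detection tool. Significance assessed against DMSO control.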

[1] = biological target: Histone deacetylase 1 (Homo sapiens) (UniProt Q13547); experiment: Inhibition of HDAC1 in human HeLa nuclear extract at 0.1 to 1 uM using HDAC substrate incubated for 30 mins by microplate reader assay; assay type: cell-free
[2] = biological target: Histone deacetylase 2 (Homo sapiens) (UniProt Q92769); experiment: Inhibition of HDAC2 in human HeLa nuclear extract at 0.1 to 1 uM using HDAC substrate incubated for 30 mins by microplate reader assay; assay type: cell-free
[3] = biological target: Histone deacetylase 3 (Homo sapiens) (UniProt O15379); experiment: Inhibition of HDAC3 in human HeLa nuclear extract at 0.1 to 1 uM using HDAC substrate incubated for 30 mins by microplate reader assay; assay type: cell-free
[4] = biological target: Histone deacetylase 4 (Homo sapiens) (UniProt P56524); experiment: Inhibition of recombinant human GST-His-tagged HDAC4 at 0.1 to 1 uM using fluorogenic HDAC substrate incubated for 30 mins by microplate reader assay
[5] = biological target: Histone deacetylase 5 (Homo sapiens) (UniProt Q9UQL6); experiment: Inhibition of recombinant human GST-His-tagged HDAC5 at 0.1 to 1 uM using fluorogenic HDAC substrate incubated for 30 mins by microplate reader assay
[6] = biological target: T1, Protein deacetylase HDAC6 (Homo sapiens) (UniProt Q9UBN7); experiment: Inhibition of recombinant human GST-His-tagged HDAC6 at 0.1 to 1 uM using fluorogenic HDAC substrate incubated for 30 mins by microplate reader assay
T1 sequence (whole entry): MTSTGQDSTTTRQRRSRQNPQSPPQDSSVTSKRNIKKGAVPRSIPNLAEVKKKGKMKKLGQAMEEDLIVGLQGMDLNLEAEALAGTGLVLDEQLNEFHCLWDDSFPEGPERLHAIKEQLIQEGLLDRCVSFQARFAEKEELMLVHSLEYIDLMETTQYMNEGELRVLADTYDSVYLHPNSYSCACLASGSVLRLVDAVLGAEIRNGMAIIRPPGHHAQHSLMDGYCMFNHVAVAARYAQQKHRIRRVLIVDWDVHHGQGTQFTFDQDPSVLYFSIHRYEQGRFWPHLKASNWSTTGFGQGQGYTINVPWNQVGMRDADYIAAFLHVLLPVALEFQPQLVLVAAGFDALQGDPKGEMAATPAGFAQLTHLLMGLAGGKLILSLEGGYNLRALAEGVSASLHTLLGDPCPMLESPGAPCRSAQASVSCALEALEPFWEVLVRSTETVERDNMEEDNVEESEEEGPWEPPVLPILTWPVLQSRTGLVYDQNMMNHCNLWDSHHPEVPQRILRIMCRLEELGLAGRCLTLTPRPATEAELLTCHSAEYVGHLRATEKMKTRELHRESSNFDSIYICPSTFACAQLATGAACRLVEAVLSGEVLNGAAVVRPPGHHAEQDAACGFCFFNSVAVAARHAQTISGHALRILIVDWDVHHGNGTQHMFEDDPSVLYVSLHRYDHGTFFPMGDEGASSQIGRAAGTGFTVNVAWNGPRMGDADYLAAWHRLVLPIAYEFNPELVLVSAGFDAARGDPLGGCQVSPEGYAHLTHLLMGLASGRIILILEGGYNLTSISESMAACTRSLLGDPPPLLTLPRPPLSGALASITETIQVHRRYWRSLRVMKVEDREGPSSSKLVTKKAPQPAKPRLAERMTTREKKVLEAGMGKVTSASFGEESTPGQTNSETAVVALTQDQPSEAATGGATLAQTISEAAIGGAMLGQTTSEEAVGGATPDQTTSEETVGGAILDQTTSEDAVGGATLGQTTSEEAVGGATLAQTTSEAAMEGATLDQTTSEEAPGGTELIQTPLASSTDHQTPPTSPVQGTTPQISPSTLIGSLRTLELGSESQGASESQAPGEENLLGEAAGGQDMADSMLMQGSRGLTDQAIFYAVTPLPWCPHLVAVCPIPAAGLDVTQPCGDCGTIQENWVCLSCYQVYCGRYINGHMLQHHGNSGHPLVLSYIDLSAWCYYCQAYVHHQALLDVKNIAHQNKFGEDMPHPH

[7] = biological target: T2, Histone deacetylase 7 (Homo sapiens) (UniProt Q8WUI4); experiment: Inhibition of recombinant human GST-His-tagged HDAC7 at 1 uM using fluorogenic HDAC substrate incubated for 30 mins by microplate reader assay relative to control
T2 sequence (whole entry): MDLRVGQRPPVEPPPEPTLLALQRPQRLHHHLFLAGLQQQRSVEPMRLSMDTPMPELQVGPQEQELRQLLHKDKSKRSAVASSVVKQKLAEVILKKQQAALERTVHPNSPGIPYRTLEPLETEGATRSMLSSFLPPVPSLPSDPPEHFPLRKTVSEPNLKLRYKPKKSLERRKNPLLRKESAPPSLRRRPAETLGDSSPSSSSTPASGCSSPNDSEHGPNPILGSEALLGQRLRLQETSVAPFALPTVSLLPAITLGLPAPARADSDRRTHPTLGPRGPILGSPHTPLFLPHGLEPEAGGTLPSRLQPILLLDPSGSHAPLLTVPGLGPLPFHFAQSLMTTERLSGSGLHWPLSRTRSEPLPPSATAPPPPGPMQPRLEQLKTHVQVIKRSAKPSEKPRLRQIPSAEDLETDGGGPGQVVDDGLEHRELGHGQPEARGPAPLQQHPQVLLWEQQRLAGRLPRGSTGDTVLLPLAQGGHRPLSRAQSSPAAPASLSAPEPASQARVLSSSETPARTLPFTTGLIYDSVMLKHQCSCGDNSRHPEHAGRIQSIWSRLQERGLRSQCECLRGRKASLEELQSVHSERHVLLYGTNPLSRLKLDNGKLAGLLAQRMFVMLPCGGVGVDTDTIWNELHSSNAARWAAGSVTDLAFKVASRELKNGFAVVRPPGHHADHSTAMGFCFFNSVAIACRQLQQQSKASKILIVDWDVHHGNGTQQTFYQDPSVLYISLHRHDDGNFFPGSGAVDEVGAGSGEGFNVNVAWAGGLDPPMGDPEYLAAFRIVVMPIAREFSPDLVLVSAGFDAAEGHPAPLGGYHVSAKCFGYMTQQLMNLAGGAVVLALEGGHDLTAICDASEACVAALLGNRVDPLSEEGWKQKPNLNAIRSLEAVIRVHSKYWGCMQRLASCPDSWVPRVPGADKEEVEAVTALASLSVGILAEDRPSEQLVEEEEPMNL

[8] = biological target: T3, Histone deacetylase 8 (Homo sapiens) (UniProt Q9BY41); experiment: Inhibition of recombinant human GST-His-tagged HDAC8 at 1 uM using fluorogenic HDAC substrate incubated for 30 mins by microplate reader assay relative to control
T3 sequence (whole entry): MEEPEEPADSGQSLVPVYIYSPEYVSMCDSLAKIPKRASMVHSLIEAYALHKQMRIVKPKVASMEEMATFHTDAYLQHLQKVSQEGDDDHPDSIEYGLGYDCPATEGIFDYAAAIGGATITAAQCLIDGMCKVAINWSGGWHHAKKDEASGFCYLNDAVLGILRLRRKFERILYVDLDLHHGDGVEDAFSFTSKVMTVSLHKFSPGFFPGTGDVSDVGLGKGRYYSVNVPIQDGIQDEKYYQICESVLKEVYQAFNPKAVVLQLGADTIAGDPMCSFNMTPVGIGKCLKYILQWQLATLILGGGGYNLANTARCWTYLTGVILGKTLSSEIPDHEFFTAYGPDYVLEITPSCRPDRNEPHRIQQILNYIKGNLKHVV

Chain of Histone deacetylase 4 (Homo sapiens) (P56524 whole entry): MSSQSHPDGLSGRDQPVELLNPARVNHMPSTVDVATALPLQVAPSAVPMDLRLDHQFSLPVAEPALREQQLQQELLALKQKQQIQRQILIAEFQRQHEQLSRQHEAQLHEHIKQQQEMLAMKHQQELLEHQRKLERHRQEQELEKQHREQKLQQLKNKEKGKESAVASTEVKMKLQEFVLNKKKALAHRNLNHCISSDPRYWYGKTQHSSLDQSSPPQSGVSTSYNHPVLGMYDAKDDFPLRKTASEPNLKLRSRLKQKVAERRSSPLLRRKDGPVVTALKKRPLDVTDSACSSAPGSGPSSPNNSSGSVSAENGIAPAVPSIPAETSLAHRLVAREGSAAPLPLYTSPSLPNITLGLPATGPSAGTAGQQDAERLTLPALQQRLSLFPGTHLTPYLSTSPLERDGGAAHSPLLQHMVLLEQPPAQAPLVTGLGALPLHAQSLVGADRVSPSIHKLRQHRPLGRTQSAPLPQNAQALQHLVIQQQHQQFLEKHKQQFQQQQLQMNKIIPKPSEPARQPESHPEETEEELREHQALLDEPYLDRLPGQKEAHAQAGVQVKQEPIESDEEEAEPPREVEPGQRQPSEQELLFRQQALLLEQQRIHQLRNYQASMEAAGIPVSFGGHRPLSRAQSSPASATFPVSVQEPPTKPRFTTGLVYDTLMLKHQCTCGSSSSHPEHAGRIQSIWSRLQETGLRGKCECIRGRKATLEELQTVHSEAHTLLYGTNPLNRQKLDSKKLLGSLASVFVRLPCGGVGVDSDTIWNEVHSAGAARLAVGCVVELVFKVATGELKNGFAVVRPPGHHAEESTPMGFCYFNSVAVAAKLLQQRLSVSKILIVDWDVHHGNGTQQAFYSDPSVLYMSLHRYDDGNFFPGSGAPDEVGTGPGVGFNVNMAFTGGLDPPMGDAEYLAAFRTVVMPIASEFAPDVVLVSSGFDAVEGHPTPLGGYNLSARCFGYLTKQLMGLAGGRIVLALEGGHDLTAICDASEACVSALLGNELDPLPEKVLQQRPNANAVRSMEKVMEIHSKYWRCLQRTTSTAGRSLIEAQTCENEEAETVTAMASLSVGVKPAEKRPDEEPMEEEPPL
Chain of Histone deacetylase 2 (Homo sapiens) (Q92769 whole entry): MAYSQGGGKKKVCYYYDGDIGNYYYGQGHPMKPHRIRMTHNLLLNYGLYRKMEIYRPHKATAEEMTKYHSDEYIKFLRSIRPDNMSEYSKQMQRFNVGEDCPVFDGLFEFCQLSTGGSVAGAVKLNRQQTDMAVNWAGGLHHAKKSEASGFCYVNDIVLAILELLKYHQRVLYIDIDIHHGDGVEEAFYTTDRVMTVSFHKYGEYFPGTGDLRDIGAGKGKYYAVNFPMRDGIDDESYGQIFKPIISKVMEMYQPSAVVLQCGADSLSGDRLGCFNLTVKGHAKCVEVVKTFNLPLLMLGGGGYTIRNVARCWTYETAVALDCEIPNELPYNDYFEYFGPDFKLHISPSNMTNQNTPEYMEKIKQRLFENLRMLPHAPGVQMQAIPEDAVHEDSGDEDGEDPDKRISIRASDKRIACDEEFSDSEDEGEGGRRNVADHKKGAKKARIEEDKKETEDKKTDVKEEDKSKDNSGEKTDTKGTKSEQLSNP
Chain of Histone deacetylase 3 (Homo sapiens) (O15379 whole entry): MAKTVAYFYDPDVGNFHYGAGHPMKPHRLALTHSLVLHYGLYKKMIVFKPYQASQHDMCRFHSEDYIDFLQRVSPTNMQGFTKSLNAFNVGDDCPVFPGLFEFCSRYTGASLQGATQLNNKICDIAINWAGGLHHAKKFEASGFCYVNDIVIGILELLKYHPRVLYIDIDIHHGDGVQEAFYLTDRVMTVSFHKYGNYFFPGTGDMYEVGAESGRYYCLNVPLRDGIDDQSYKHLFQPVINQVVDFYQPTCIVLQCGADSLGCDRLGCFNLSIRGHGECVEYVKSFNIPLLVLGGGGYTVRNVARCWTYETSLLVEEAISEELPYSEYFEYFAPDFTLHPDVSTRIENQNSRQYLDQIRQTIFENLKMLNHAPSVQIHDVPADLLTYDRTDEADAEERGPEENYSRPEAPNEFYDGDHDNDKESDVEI
Chain of Histone deacetylase 5 (Homo sapiens) (Q9UQL6 whole entry): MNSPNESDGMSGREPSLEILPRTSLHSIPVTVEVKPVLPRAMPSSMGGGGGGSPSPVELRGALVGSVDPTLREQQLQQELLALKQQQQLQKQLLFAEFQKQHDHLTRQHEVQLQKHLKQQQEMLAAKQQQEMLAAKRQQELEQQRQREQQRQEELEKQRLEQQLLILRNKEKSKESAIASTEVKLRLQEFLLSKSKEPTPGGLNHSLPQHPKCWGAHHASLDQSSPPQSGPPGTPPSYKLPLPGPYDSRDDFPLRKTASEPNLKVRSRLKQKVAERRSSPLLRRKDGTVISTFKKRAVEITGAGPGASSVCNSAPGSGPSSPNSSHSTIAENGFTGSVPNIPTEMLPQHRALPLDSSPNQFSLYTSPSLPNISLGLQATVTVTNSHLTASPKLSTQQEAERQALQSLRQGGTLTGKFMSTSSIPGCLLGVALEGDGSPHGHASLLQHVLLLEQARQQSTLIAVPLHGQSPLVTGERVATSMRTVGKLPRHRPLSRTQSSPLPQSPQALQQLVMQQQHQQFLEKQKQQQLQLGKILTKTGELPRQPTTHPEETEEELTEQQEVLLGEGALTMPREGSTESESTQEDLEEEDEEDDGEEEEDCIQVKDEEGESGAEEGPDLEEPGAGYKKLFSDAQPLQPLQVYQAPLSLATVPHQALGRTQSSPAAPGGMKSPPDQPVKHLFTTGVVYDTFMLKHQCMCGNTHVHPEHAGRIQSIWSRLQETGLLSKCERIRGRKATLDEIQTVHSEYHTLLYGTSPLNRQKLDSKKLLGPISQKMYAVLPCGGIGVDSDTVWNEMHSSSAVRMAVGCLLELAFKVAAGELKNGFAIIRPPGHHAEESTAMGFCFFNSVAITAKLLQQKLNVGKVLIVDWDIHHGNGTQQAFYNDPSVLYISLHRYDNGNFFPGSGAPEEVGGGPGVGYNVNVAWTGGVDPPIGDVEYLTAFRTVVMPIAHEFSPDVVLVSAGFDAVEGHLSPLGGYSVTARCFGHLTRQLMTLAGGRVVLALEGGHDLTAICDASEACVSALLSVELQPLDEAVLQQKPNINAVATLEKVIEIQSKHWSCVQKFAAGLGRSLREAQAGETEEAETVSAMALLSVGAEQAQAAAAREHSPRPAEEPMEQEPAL
Chain of Histone deacetylase 1 (Homo sapiens) (Q13547 whole entry): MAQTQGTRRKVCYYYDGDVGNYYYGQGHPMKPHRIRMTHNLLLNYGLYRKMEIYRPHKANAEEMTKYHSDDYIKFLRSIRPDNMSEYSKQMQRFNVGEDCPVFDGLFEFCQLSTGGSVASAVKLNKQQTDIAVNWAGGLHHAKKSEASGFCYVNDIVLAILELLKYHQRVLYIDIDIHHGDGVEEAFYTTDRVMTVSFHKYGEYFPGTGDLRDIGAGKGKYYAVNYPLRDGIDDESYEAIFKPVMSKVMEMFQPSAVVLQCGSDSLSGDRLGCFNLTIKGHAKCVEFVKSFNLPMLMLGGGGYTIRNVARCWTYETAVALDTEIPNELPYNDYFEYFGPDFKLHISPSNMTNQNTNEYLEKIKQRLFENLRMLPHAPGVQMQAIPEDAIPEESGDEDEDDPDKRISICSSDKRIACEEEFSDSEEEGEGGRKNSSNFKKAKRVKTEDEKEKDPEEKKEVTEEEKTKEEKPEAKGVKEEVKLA

inhibition [1]	inhibition [2]	inhibition [3]	inhibition [4]	inhibition [5]	inhibition [6]	inhibition [7] [%]	inhibition [8] [%]	Structure (SMILES)	Activity (Homo sapiens)
–	–	–	–	–	–	–	–	CCOC(=O)C1=CN(Cc2ccc(CO)cc2)S(=O)(=O)NC1c1ccc(Cl)cc1Cl (stereo not given)	Active
inactive	inactive	inactive	inactive	inactive	inactive	40	35 to 60	CCOC(=O)C1=CN(Cc2ccc(C(=O)NO)cc2)S(=O)(=O)NC1c1ccc(Cl)cc1Cl (stereo not given)	Active
–	–	–	–	–	–	–	–	COC(=O)CCCN1C=C(C(=O)OCc2ccccc2)C(c2ccc(Cl)cc2Cl)NS1(=O)=O (stereo not given)	Active
–	–	–	–	–	–	–	–	O=C(O)CCCN1C=C(C(=O)O)C(c2ccc(Cl)cc2Cl)NS1(=O)=O (stereo not given)	Active
–	–	–	–	–	–	–	–	CCOC(=O)C1=CN(C(=O)OC(C)(C)C)S(=O)(=O)N(Cc2ccc(C(=O)OC(C)(C)C)cc2)C1c1ccc(Cl)cc1Cl (stereo not given)	Active
inactive	inactive	inactive	inactive	inactive	inactive	–	35 to 60	CCOC(=O)C1=CNS(=O)(=O)N(Cc2ccc(C(=O)O)cc2)C1c1ccc(Cl)cc1Cl (stereo not given)	Active
inactive	inactive	inactive	inactive	inactive	inactive	–	35 to 60	CCOC(=O)C1=CN(CCCC(=O)NO)S(=O)(=O)NC1c1ccc(Cl)cc1Cl (stereo not given)	Active
–	–	–	–	–	–	–	–	CCOC(=O)C1=CN(Cc2ccc(C(=O)O)cc2)S(=O)(=O)NC1c1ccc(Cl)cc1Cl (stereo not given)	Active
inactive	inactive	inactive	inactive	inactive	inactive	–	35 to 60	COC(=O)CCCN1C=C(C(=O)O)C(c2ccc(Cl)cc2Cl)NS1(=O)=O (stereo not given)	Active
–	–	–	–	–	–	–	–	CCOC(=O)C1=CN(CCCC(=O)OC)S(=O)(=O)NC1c1ccc(Cl)cc1Cl (stereo not given)	Active
–	–	–	–	–	–	–	–	CC1=C(C(=O)OCc2ccccc2)C(c2ccc(Cl)cc2Cl)NC(=O)N1CCCC(=O)O (stereo not given)	Active
